Test results reported in ChEMBL document CHEMBL1212863, “Synthesis, and biological evaluation of 2-(4-aminophenyl)benzothiazole derivatives as photosensitizing agents” (2010).
Activity calls are given as the source filed them. No cut-off for these calls is given here.

What was measured:
[1] = Cell cycle arrest in human BCC cells assessed as accumulation at sub G1 phase at 4 uM incubated for 4 hrs followed by 1 J/cm'2 UV irradiation measured after 24 hrs […]; assay type: functional
Method in brief: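 BCC cells (ATCC; RPMI1640, 10% FCS) exposed 4 h to agent, rinsed, irradiated in PBS with UVA (365 nm peak, 0.75 mW/cm²) at 1 J/cm². After 24 h, cells were fixed in 50% cold ethanol at −20 °C, treated with 100 µg/mL RNase A for 20 min at 37 °C, and stained with 50 µg/mL PI. 10,000 events were read by flow cytometry; the sub-G1 fraction was counted as apoptotic.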

BCC [2] = assay: Induction of apoptosis in human BCC cells assessed as decrease in mitochondrial potential at 2 uM incubated for 4 hrs followed by 1 J/cm'2 UV irradiation measured after 24 hrs; assay type: functional, cell-based
Method in brief: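 BCC dishes grown 24 h were pretreated 4 h at 0, 2 or 4 µM and given 1 J/cm² UVA, then trypsinized. Cells were stained 30 min at room temperature with DiOC₆ (100 nM/mL), washed, and read immediately by flow cytometry (FL-1, 530/30 nm). The percentage of cells with reduced Δψmt was scored from 10,000 cells. Three independent experiments were run.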

BCC [3] = assay: Inhibition of MAPK phosphorylation in human BCC cells at 4 uM incubated for 4 hrs followed by 1 J/cm'2 UV irradiation; assay type: cell-based
Method in brief: (§1)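 BCC cells were exposed to drug with UVA irradiation. Blots were blocked in 5% milk/PBS-T and probed for total and phospho-ERK, p38 and JNK. HRP secondaries and chemiluminescence were used; bands were quantified by densitometric scanning.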

[4] = Induction of apoptosis in human BCC cells assessed as decrease in intracellular ATP level at 2 uM incubated for 4 hrs followed by 1 J/cm'2 UV irradiation […]; assay type: functional; set-up: scale not given: the % may be the effect or the level left
BCC [5] = assay: Induction of ERK phosphorylation in human BCC cells at 4 uM incubated for 4 hrs followed by 1 J/cm'2 UV irradiation
[6] = Phototoxicity against human BCC cells assessed as cell viability at 4 uM incubated for 4 hrs followed by 0.25 J/cm'2 UV irradiation measured after 24 hrs by MTT assay; assay type: functional; conditions: light or radiation study, read-out: Activity
Method in brief: (§2)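 MTT assay: BCC cells were seeded at 2500/well and attached overnight. Cells were incubated 4 h with drug in triplicate, rinsed, irradiated in PBS with 365 nm UVA (0.25, 0.5 or 1 J/cm²), then returned to medium. After 24 h, MTT was added for 2 h at 37 °C, formazan was dissolved in DMSO, and absorbance was read at 540 nm relative to untreated controls.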

[7] = target: c-Jun N-terminal kinase, JNK (Homo sapiens) (UniProt P45983+P53779+P45984); assay: Inhibition of JNK phosphorylation in human BCC cells at 4 uM incubated for 4 hrs followed by 1 J/cm'2 UV irradiation; assay type: cell-based; method in brief: as §1
[8] = Phototoxicity against human BCC cells assessed as cell viability at 4 uM incubated for 4 hrs followed by 0.5 J/cm'2 UV irradiation measured after 24 hrs by MTT assay; assay type: functional; conditions: light or radiation study, read-out: Activity; method in brief: as §2
BCC [9] = assay: Induction of apoptosis in human BCC cells assessed as increase in intracellular H2O2 level at 4 uM incubated for 4 hrs followed by 1 J/cm'2 UV irradiation […]; assay type: functional, cell-based
Method in brief: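 ROS was measured in BCC cells given 0–4 µM drug, with or without catalase (800 U/mL) pretreatment, and then irradiated with UVA. Immediately after irradiation, DCFH-DA (10 µM) was added for 30 min at 37 °C. DCF fluorescence was read by flow cytometry on FL-1.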

[10] = Phototoxicity against human BCC cells assessed as cell viability at 4 uM incubated for 4 hrs followed by 1 J/cm'2 UV irradiation measured after 24 hrs by MTT assay; assay type: functional; conditions: light or radiation study, read-out: Activity; method in brief: as §2
[11] = Induction of apoptosis in human BCC cells assessed as caspase3 activation at 4 uM incubated for 4 hrs followed by 1 J/cm'2 UV irradiation measured after 24 hrs […]; assay type: functional; conditions: in the assay text read “2 uM” for “4 uM”
Method in brief: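 Caspase-3 was measured in BCC cells 24 h after 4 h drug exposure and 1 J/cm² UVA (365 nm) given in PBS. Pellets were lysed in cold buffer (25 µL per 10⁶ cells), spun at 12,000 rpm for 10 min at 4 °C, and the supernatant assayed colorimetrically by pNA release at 405 nm. Results are mean SD.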

[12] = Induction of apoptosis in human BCC cells assessed as decrease in intracellular ATP level at 4 uM incubated for 4 hrs followed by 1 J/cm'2 UV irradiation […]; assay type: functional; set-up: scale not given: the % may be the effect or the level left
[13] = Induction of apoptosis in human BCC cells assessed as caspase3 activation at 4 uM incubated for 4 hrs followed by 1 J/cm'2 UV irradiation measured after 24 hrs […]

Cc1cc(-c2nc3ccccc3s2)ccc1N
Activity [1]: 13.6%

CCc1ccc2nc(-c3ccc(N)cc3)sc2c1
Activity [1]: 29.2%

Nc1ccc(-c2nc3ccc(C(F)(F)F)cc3s2)cc1
Activity (BCC [2]): Active | Activity (BCC [3]): inactive | Activity [4]: 30% | Activity (BCC [5]): Active | viability at 4 µM [6]: 71% | Activity [7]: inactive | viability at 4 µM [8]: 65% | Activity (BCC [9]): Active | viability at 4 µM [10]: 45% | Activity [11]: 19.5% | Activity [1]: 35.4% | Activity [12]: 45% | Activity [13]: 27.5%

CCc1ccc2nc(-c3ccc(N)c(C)c3)sc2c1
Activity [1]: 13.8%

Cc1cc(-c2nc3ccc(C(F)(F)F)cc3s2)ccc1N
Activity [1]: 6.4%

COc1ccc2nc(-c3ccc(N)c(C)c3)sc2c1
Activity [1]: 14.8%

Cc1ccc2nc(-c3ccc(N)cc3)sc2c1
Activity [1]: 13.4%

COc1cccc2nc(-c3ccc(N)cc3)sc12
Activity [1]: 24.4%

COc1ccc2nc(-c3ccc(N)cc3)sc2c1
Activity [1]: 6.5%

Nc1ccc(-c2nc3ccccc3s2)cc1
Activity [1]: 6.5%
